Screens (PubChem)
GPR7 antag – GPR7 receptor antagonists, primary screen, cell-based, fluorescence, single concentration | Neuropeptides B/W receptor type 1 (Homo sapiens), P48145 | GPR7-expressing cells, fluorescence antagonist assay | inhibition, % at 4.4 µM | 290,000 compounds, 1.1% hits | AID 1861, 2009; in the data active = inhibition above about 16%, passing the limit was not always enough;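 note: cells stimulated with the agonist NPW; 0% = agonist with vehicle and 100% = vehicle without agonist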
TAAR1 antagonist – human TAAR1 antagonists, primary screen, Fluo-8 calcium fluorescence, CHO RD-HGA16 cells; Trace amine-associated receptor 1 (Homo sapiens), Q96RJ0; antagonist; inhibition, % at 3 µM; 360,000 compounds, 1.5% hits;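 active = inhibition above a per-plate cutoff, the mean inhibition of test compounds on that plate plus 3 SD, cut at about 49% in these data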;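 note: 0% = DMSO plus EC80 beta-PEA response and 100% = DMSO alone without agonist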
Target sequence (Q96RJ0 whole entry, looked up): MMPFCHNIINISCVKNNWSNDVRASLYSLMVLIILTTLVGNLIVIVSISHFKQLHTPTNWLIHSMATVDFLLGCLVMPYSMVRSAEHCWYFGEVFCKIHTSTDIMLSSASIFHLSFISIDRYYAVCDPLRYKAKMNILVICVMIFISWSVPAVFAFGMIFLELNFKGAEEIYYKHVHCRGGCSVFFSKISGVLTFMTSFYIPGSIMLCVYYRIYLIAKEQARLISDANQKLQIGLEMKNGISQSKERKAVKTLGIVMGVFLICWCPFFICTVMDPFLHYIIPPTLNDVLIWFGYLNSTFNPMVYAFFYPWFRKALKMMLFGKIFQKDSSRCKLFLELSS
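Assay system: RD-HGA16 CHO cells with stable hTAAR1 and Gα16 / Reagent: EC80 β-phenethylamine stimulus / Doses: 3 µM, single point / Timing: dye loading 75 min at 37 °C, then 30 min room temperature / Measured by: Fluo-8 intracellular calcium dye fluorescence, real-time kinetic reads / Controls: vehicle wells and EC80 agonist wells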
OX1R antag-1 – antagonists of human orexin 1 receptor (OX1R); Orexin/Hypocretin receptor type 1 (Homo sapiens), O43613; OX1R-expressing cells, FRET antagonist read-out; inhibition, % at 6.6 µM; 330,000 compounds, 1.8% hits; AID 485270, 2010; in the data active = inhibition mostly above about 38%, no sharp cut-off; inactive = mostly below about 40%;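 note: 0% = agonist challenge alone and 100% = reference antagonist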
Target sequence (O43613 whole entry, looked up): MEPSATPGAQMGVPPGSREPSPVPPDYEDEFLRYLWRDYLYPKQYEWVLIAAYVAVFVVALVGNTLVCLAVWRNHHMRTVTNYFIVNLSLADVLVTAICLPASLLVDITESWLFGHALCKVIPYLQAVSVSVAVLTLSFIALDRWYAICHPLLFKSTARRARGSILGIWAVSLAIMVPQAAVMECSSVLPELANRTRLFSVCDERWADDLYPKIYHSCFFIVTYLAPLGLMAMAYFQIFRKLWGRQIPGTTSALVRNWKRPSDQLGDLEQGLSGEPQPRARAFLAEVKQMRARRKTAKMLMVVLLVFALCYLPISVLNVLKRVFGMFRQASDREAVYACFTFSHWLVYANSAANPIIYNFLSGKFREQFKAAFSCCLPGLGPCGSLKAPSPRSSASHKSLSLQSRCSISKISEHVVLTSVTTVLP
CHO parental Ca – ATP-evoked calcium signal inhibitors, parental CHO, primary screen, counter-screen for OX1R antagonist project, cell-based, fluorescence, Fluo-8 calcium dye; parental CHO-K1, ATP-induced calcium, Fluo-8 fluorescence; inhibition, % at 5.6 µM; 330,000 compounds, 0.63% hits; AID 463079, 2010;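 active = inhibition above that plate's mean sample inhibition plus 3 SD, cut at about 26% in these data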;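 note: 0% = ATP-challenged DMSO wells and 100% = DMSO wells without ATP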
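Test system: untransfected parental CHO cell line; also added: ATP stimulus; dosing: 5.6 µM, single dose; signal: calcium-sensitive Fluo-8 fluorescence; measure: percent inhibition of ATP-evoked calcium rise, normalized to controls; benchmarks: low control ATP plus DMSO, high control DMSO only; replication: one well per compound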
TAAR1 agonist – human TAAR1 agonists, primary screen, Fluo-8 calcium fluorescence, CHO RD-HGA16 cells. Trace amine-associated receptor 1 (Homo sapiens), Q96RJ0. vehicle wells 0%, saturating PEA agonist 100%. activation, % at 3 µM. 360,000 compounds, 0.99% hits;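 active = activation above the mean activation of all test compounds in the run plus 3 SD, cut at about 38% in these data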
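Repeats: no replicates (n 1) | Material: CHO-derived RD-HGA16 cells with stable Gα16 and human TAAR1 | Technique: Kinetic Fluo-8 calcium fluorescence | Schedule: 17-24 h seeding, 75 min 37 °C dye, 30 min RT | Evaluation: % activation from peak over basal fluorescence ratio, DMSO-to-PEA scaled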
OX1R antag-2 – OX1R (HCRTR1) antagonists, primary screen, fluorescence, CHO/OX1R cells, Fluo-8 calcium, orexin A; Orexin/Hypocretin receptor type 1 (Homo sapiens), O43613; inhibition, % at 5 µM; 330,000 compounds, 0.43% hits; Fluo-8 calcium fluorescence;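 active = inhibition above its plate's threshold, mean inhibition of all tested compounds on the plate plus 3 SD, cut at about 37% in these data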;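 note: 0% = orexin A challenge wells and 100% = SB-334867-A antagonist wells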
TAAR1 nonsel count – nonselective antagonists in TAAR1 counter-screen cells, counter-screen for hTAAR1 antagonist project, cell-based, fluorescence, calcium; shares compounds with TAAR1 antagonist; counterscreen cell line, antagonist mode; inhibition, % at 3 µM; 2,400 compounds, 77% hits; in the data active = inhibition above about 22%;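 note: CHO-Ga16 host cells stimulated with ATP at an EC80 level; 0% = agonist EC80 plus vehicle and 100% = vehicle without agonist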
TAAR1 antag conf – human TAAR1 antagonists, retest of hits, confirmation, cell-based, fluorescence; TAAR1-expressing cells, fluorescence antagonist read-out; 2,400 compounds, 40% hits; shares compounds with TAAR1 antagonist; inhibition, % at 3 µM; in the data active = inhibition above about 49%;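 note: CHO-Ga16 host cells challenged with agonist PEA near its EC80; 0% = agonist at EC80 plus vehicle and 100% = vehicle with no agonist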
Ga16 ag counter – calcium activation in Ga16-expressing cells, counter-screen for TAAR1 antagonist project, cell-based, fluorescence; 2,400 compounds, 18% hits; activation, % at 3 µM; shares compounds with TAAR1 antagonist; agonist counterscreen; in the data active = activation above about 12%;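 note: 0% = vehicle wells and 100% = saturating stimulus response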
TAAR1 ag counter – TAAR1 activation by candidate antagonists – cell-based, fluorescence, counter-screen for TAAR1 antagonist project | shares compounds with TAAR1 antagonist | hTAAR1 cell line, agonist mode | activation, % at 3 µM | 2,400 compounds, 2% hits | AID 651955, 2012; in the data active = activation above about 37%;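 note: CHO cells stably expressing TAAR1 with calcium dye readout; 0% = DMSO vehicle and 100% = full agonist response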
The depositor's hits bear a star; x = no result given. Rows were chosen to be rich in hits. Some 4.5% of all compounds tested hit in one or more screens of this group.

SMILES | GPR7 antag | TAAR1 antagonist | OX1R antag-1 | CHO parental Ca | TAAR1 agonist | OX1R antag-2 | TAAR1 nonsel count | TAAR1 antag conf | Ga16 ag counter | TAAR1 ag counter
CCc1ccc(C2CC(c3ccc(C)cc3)Nc3nc(N)nn32)cc1 (stereo not drawn) | 7 | -24 | 19 | -8 | 3 | -22 | x | x | x | x
O=C(C=Cc1ccc(O)c(O)c1)NCC(=O)NC(Cc1ccccc1)C(=O)O (stereo not drawn) | x | -3 | x | x | 3 | x | x | x | x | x
C=CCC[C@H](Cc1ccc(F)cc1)C(=O)OC[C@H](C)NC(=O)[C@@H](CC=C)CC(=O)N[C@H](CO)Cc1ccccc1 | x | 15 | 18 | -15 | 15 | 12 | x | x | x | x
Cc1ccc(CSc2nnc(SCC(=O)N/N=C/c3c[nH]c4ccccc34)s2)cc1 | -14 | 79* | x | x | 9 | x | 28* | 43 | 3 | 3
CC(C)(C)c1ccc(S(=O)(=O)NCC2CCN(C(=O)C(=O)c3cccs3)CC2)cc1 | x | 31 | x | x | 1 | x | x | x | x | x
CC(=O)N/C(=C\c1ccccc1)C(=O)OCC(=O)N(CC(C)C)c1c(N)n(Cc2ccccc2)c(=O)[nH]c1=O | x | -7 | 31 | -27 | 1 | -15 | x | x | x | x
Nc1cc(Cl)ccc1C(=O)OCC(=O)N1CCOCC1 | -10 | -6 | 11 | 8 | 2 | -27 | x | x | x | x
CCCc1ccc(-c2cc(NC(=O)Cc3c(C)[nH]c4ccccc34)ccc2Nc2cccnc2)cc1 | x | -22 | x | x | 1 | x | x | x | x | x
COC(=O)C1=C(C)N(C)C(=NCc2cccc(C(F)(F)F)c2)NC1c1ccccc1 (stereo not drawn) | x | -3 | x | x | 8 | x | x | x | x | x
CCOC(=O)c1sc(NC(=O)c2cccc(S(=O)(=O)N(CC)CC)c2)cc1C | -1 | 61* | 27 | -22 | 11 | -16 | 47* | 63* | 10 | 6
Cc1cc(C)c(C)c(S(=O)(=O)N2CCC(C(=O)N(C)Cc3nc4ccccc4c(=O)[nH]3)CC2)c1C | x | 59* | x | x | 34 | x | 28* | 43 | 8 | 12
CCOC(=O)[C@]12CCC=C1N(Cc1ccco1)C(=O)[C@H](CC(=O)N1CCCCC1)C2 | x | -17 | x | x | 0 | x | x | x | x | x
CC(=O)c1ccc(N2CCN(C(=O)CCCc3nc4ccccc4s3)CC2)cc1 | -7 | 60* | 18 | -11 | 15 | -16 | 34* | 46 | 11 | 6
Cc1cccc(CN2C(=O)[C@H]3Cc4c([nH]c5ccccc45)C(C)(C)N3C2=O)c1 | x | 60* | 17 | -19 | 10 | -32 | 24* | 26 | 2 | 2
CCN(CC)c1ccc(NC(=O)/C=C/c2cc(Br)ccc2OC)cc1 | 2 | 74* | 50* | -10 | -1 | -19 | 10 | 35 | 6 | 6
O=C(CN1C(=O)NC2(CCc3ccccc32)C1=O)c1ccc(F)cc1 (stereo not drawn) | x | -5 | 10 | -16 | 3 | -16 | x | x | x | x
Cc1ccc(C(=O)OCC(=O)Nc2nc(-c3ccccc3)cs2)cc1NC(=O)c1ccco1 | -6 | 83* | 35 | -9 | 16 | 0 | 37* | 54* | 9 | 7
NC(=O)NN=C1CCC(O)CC1CC(=O)O (stereo not drawn) | x | -5 | x | x | 1 | x | x | x | x | x
CN(C)S(=O)(=O)c1cccc(NC(=O)c2c[nH]c3ccccc23)c1 | -10 | 56* | 13 | -8 | 34 | -10 | 24* | 61* | 10 | 54*
COc1ccc(C2NC(=S)N(Cc3ccc(Cl)cc3)C(C)=C2C(C)=O)cc1 (stereo not drawn) | x | 3 | x | x | -1 | x | x | x | x | x
CC1CCc2c(sc3ncnc(SCC(=O)N(C)C4CCS(=O)(=O)C4)c23)C1 (stereo not drawn) | x | 4 | 5 | -26 | 9 | -19 | x | x | x | x
O=C(NCC1CCCO1)C(c1ccc(F)cc1)N(C(=O)Cn1nnc(-c2ccc(F)cc2)n1)c1cccc(O)c1 (stereo not drawn) | -8 | 83* | 12 | -22 | 16 | -30 | 36* | 55* | 11 | 13
CC[n+]1ccccc1/C=C1\Sc2ccc(C)cc2N1C | 18 | 4 | 18 | -5 | 4 | -11 | x | x | x | x
O=C(NCc1ccccc1)C(c1ccccc1)N(Cc1ccc2c(c1)OCO2)C(=O)Cc1cccs1 (stereo not drawn) | -12 | 80* | 48 | -19 | 10 | 6 | 40* | 59* | 12* | 8
O=[N+]([O-])c1ccc(S(=O)(=O)NCC2CC3CCC2C3)cc1 (stereo not drawn) | 15 | 19 | -2 | -9 | 5 | -40 | x | x | x | x
SMILES | GPR7 antag | TAAR1 antagonist | OX1R antag-1 | CHO parental Ca | TAAR1 agonist | OX1R antag-2 | TAAR1 nonsel count | TAAR1 antag conf | Ga16 ag counter | TAAR1 ag counter
CCNC(=O)C1CCCN1S(=O)(=O)c1ccc2ccccc2c1 (stereo not drawn) | -8 | -18 | 16 | -6 | 5 | -20 | x | x | x | x
CC(=O)Nc1sc(N/N=C/c2ccc(C)cc2)nc1-c1ccc(C)cc1 | -8 | 53* | 5 | -9 | 2 | -39 | 4 | 11 | 4 | 10
COc1ccc(N(C)S(=O)(=O)c2cccc(C(=O)Nc3cccc(C(=O)NC4CC4)c3)c2)cc1 | x | 61* | 8 | -16 | 9 | -5 | 21 | 40 | 11 | 8
COc1ccc(-c2csc(N3CCN(c4cc5c(cc4Cl)nc(-c4ccncc4)n5CCOCCO)CC3)n2)cc1 | -1 | 50* | 18 | -19 | 13 | -21 | 34* | 33 | 8 | 0
CC(C)(C)NC(=O)NC(=O)COC(=O)Cc1coc2ccc3ccccc3c12 | -11 | 52* | 11 | -23 | 7 | -28 | 24* | 28 | 4 | 2
CCOc1cc2c(cc1OC)C(c1cccc([N+](=O)[O-])c1)NCC2 (stereo not drawn) | -3 | 106* | 19 | -23 | 0 | -16 | 4 | 7 | 3 | 6
CC(=O)N(CN1C(=O)c2ccccc2C1=O)c1cccc(C)c1 | 11 | 1 | 14 | -18 | 0 | -2 | x | x | x | x
